Laboratory results published in paper PMC4832855 (Cancer Science, 2016).

Columns and labels:
[1] = test system: patients with advanced solid tumors; test: Phase I first-in-human study: safety, tolerability, DLT, MTD; format: in vivo
Procedure, shortened: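 Open-label 3+3 dose-escalation/de-escalation; oral once-daily dosing under overnight fasting for 28 days, 1-week observation, then continuous; AEs graded by CTCAE v3.0 with attribution; DLTs included grade 3 fasting hyperglycemia, grade 3 non-fasting hyperglycemia >4 h, grade 4 hyperglycemia, grade ≥2 cardiac toxicity, other grade ≥3 non-hematologic events, grade 4 neutropenia >7 days, grade 4 thrombocytopenia.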

[2] = test system: phosphorylation of AKT in HT‐29/GFP cells; test: In vitro signal transduction assay; format: cell-based, human; conditions: same concentration ranges (up to 30 nmol/L)
Procedure, shortened: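 HT-29/GFP colon cancer cells in culture exposed to test compound, then stimulated with human IGF-1 or human insulin; receptor tyrosine phosphorylation and downstream signalling assessed across a concentration series.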

[3] = test system: Btc; test: Kinase inhibition profiling at 100 nmol/L; format: biochemical, human
[4] = preliminary in vitro and in vivo studies; ref Kyowa Hakko Kirin Co., Tokyo, unpublished data; cited from earlier work
[5] = molecular target: IGF‐1R (Homo sapiens, UniProt P08069); test: Kinase inhibition profiling at 100 nmol/L; format: biochemical; conditions: read-out: Inhibition at 100 nmol/L
IGF‐1R, sequence (P08069 31-1367): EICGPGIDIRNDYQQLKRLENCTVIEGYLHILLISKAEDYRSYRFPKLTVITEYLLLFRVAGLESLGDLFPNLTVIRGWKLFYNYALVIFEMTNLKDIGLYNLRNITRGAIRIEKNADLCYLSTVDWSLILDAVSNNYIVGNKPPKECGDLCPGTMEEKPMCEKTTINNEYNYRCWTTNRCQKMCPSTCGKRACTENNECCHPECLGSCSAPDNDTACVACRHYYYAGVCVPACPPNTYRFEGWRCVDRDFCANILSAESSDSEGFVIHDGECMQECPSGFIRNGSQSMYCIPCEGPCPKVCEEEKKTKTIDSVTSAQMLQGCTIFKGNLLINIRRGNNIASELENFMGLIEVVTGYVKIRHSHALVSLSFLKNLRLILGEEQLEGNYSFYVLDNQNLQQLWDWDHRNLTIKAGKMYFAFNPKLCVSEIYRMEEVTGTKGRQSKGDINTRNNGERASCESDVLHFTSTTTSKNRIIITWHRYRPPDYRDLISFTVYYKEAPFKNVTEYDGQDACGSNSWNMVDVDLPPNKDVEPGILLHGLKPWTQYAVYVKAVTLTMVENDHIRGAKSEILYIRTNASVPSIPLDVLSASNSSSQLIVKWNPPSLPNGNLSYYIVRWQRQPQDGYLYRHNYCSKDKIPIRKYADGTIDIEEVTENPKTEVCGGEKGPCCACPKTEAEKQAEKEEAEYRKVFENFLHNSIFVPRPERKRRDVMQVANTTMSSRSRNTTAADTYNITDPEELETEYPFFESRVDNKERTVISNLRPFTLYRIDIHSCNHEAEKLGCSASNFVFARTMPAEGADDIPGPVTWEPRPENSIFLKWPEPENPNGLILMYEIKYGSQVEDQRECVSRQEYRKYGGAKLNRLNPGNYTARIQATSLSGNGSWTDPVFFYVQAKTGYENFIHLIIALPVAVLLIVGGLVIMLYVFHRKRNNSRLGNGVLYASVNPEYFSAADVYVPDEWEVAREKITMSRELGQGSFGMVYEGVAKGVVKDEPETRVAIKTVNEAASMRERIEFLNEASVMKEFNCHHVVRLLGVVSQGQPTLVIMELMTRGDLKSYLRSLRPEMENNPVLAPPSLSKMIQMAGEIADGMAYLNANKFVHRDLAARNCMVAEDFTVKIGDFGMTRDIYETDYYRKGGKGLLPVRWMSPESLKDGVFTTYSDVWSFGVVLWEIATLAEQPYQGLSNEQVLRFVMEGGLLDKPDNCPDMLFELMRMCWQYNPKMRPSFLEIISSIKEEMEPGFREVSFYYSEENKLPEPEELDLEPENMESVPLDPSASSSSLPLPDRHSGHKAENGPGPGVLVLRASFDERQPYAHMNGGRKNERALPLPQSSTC

[6] = molecular target: AurA (Homo sapiens, UniProt O14965); test: Kinase inhibition profiling at 100 nmol/L; format: biochemical
AurA, sequence (O14965 whole entry): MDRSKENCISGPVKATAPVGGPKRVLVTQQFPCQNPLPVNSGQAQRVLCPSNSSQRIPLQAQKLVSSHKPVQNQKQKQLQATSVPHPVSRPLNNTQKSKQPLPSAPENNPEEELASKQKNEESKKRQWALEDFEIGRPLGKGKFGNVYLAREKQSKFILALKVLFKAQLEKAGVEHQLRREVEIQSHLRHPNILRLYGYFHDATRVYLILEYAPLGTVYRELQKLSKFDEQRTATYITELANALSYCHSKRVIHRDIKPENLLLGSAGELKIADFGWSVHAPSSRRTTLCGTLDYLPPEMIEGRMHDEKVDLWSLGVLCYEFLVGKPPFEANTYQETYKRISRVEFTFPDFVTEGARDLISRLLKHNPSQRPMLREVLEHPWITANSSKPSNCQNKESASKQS

[7] = test system: p381; test: Kinase inhibition profiling at 100 nmol/L; format: biochemical, human; conditions: p381, 100 nmol/L

Cc1ccsc1C(=O)Nc1cc(CN2CCN(C(=O)CO)CC2)ccc1/C=C/c1n[nH]c2ccccc12 [KW‐2450]
Diarrhea, treatment‐related, Grade 1–2 ([1]; 50 mg/day (n = 6)): 2 (33.3) No. of patients (%) | Diarrhea, treatment‐related, Grade 3 ([1]; 50 mg/day (n = 6)): 0 (0.0) No. of patients (%) | Dizziness, treatment‐related, Grade 1–2 ([1]; 50 mg/day (n = 6)): 2 (33.3) No. of patients (%) | Dizziness, treatment‐related, Grade 3 ([1]; 50 mg/day (n = 6)): 0 (0.0) No. of patients (%) | Fatigue, treatment‐related, Grade 1–2 ([1]; 50 mg/day (n = 6)): 4 (66.7) No. of patients (%) | Fatigue, treatment‐related, Grade 3 ([1]; 50 mg/day (n = 6)): 0 (0.0) No. of patients (%) | Hyperglycemia, treatment‐related, Grade 1–2 ([1]; 50 mg/day (n = 6)): 2 (33.3) No. of patients (%) | Hyperglycemia, treatment‐related, Grade 3 ([1]; 50 mg/day (n = 6)): 2 (33.3) No. of patients (%) | Mucosal inflammation, treatment‐related, Grade 1–2 ([1]; 50 mg/day (n = 6)): 1 (16.7) No. of patients (%) | Mucosal inflammation, treatment‐related, Grade 3 ([1]; 50 mg/day (n = 6)): 0 (0.0) No. of patients (%) | Nausea, treatment‐related, Grade 1–2 ([1]; 50 mg/day (n = 6)): 4 (66.7) No. of patients (%) | Nausea, treatment‐related, Grade 3 ([1]; 50 mg/day (n = 6)): 0 (0.0) No. of patients (%) | Pain, treatment‐related, Grade 1–2 ([1]; 50 mg/day (n = 6)): 2 (33.3) No. of patients (%) | Pain, treatment‐related, Grade 3 ([1]; 50 mg/day (n = 6)): 0 (0.0) No. of patients (%) | Rash, treatment‐related, Grade 1–2 ([1]; 50 mg/day (n = 6)): 0 (0.0) No. of patients (%) | Rash, treatment‐related, Grade 3 ([1]; 50 mg/day (n = 6)): 0 (0.0) No. of patients (%) | Vomiting, treatment‐related, Grade 1–2 ([1]; 50 mg/day (n = 6)): 1 (16.7) No. of patients (%) | Vomiting, treatment‐related, Grade 3 ([1]; 50 mg/day (n = 6)): 0 (0.0) No. of patients (%) | Patients with dose‐limiting toxicity ([1]; 50 mg/day, two of six patients, grade 3 non‐fasting hyperglycemia): 33.3% | Anorexia, treatment‐related, Grade 1–2 ([1]; Total (n = 13)): 2 (15.4) No. of patients (%) | Anorexia, treatment‐related, Grade 3 ([1]; Total (n = 13)): 0 (0.0) No. of patients (%) | Constipation, treatment‐related, Grade 1–2 ([1]; Total (n = 13)): 2 (15.4) No. of patients (%) | Constipation, treatment‐related, Grade 3 ([1]; Total (n = 13)): 0 (0.0) No. of patients (%) | Decreased appetite, treatment‐related, Grade 1–2 ([1]; Total (n = 13)): 3 (23.1) No. of patients (%) | Decreased appetite, treatment‐related, Grade 3 ([1]; Total (n = 13)): 0 (0.0) No. of patients (%) | Diarrhea, treatment‐related, Grade 1–2 ([1]; Total (n = 13)): 2 (15.4) No. of patients (%) | Diarrhea, treatment‐related, Grade 3 ([1]; Total (n = 13)): 0 (0.0) No. of patients (%) | Dizziness, treatment‐related, Grade 1–2 ([1]; Total (n = 13)): 3 (23.1) No. of patients (%) | Dizziness, treatment‐related, Grade 3 ([1]; Total (n = 13)): 0 (0.0) No. of patients (%) | Fatigue, treatment‐related, Grade 1–2 ([1]; Total (n = 13)): 8 (61.5) No. of patients (%) | Fatigue, treatment‐related, Grade 3 ([1]; Total (n = 13)): 0 (0.0) No. of patients (%) | Hyperglycemia, treatment‐related, Grade 1–2 ([1]; Total (n = 13)): 3 (23.1) No. of patients (%) | Hyperglycemia, treatment‐related, Grade 3 ([1]; Total (n = 13)): 2 (15.4) No. of patients (%) | Mucosal inflammation, treatment‐related, Grade 1–2 ([1]; Total (n = 13)): 2 (15.4) No. of patients (%) | Mucosal inflammation, treatment‐related, Grade 3 ([1]; Total (n = 13)): 0 (0.0) No. of patients (%) | Nausea, treatment‐related, Grade 1–2 ([1]; Total (n = 13)): 6 (46.2) No. of patients (%) | Nausea, treatment‐related, Grade 3 ([1]; Total (n = 13)): 0 (0.0) No. of patients (%) | Pain, treatment‐related, Grade 1–2 ([1]; Total (n = 13)): 2 (15.4) No. of patients (%) | Pain, treatment‐related, Grade 3 ([1]; Total (n = 13)): 0 (0.0) No. of patients (%) | Vomiting, treatment‐related, Grade 1–2 ([1]; Total (n = 13)): 2 (15.4) No. of patients (%) | Vomiting, treatment‐related, Grade 3 ([1]; Total (n = 13)): 0 (0.0) No. of patients (%) | Maximum tolerated dose (MTD) ([1]; once daily orally, continuous): 37.5 mg | Recommended phase II dose (RP2D) ([1]; oral, once daily): 37.5 mg/day | Inhibition of phosphorylation of AKT downstream to IGF‐1R or IR [2]: inhibited phosphorylation of AKT | Inhibition at 100 nmol/L [3]: 63.2% | Antitumor effect in combination with lapatinib and letrozole [4]: synergistic antitumor effects | inhibition at 0.1 µM [5]: 94.1% | Inhibition at 100 nmol/L ([6]; AurA, 100 nmol/L): 99.5% | inhibition at 0.1 µM ([6]; read-out: Inhibition at 100 nmol/L, AurA, 100 nmol/L): > 90% | Inhibition at 100 nmol/L [7]: –2.5%
